Legend:
Carbonic anhydrase 12 = Carbonic anhydrase 12 (Homo sapiens, UniProt O43570)
Carbonic anhydrase 9 = Carbonic anhydrase 9 (Homo sapiens, UniProt Q16790); assay: Inhibition of carbonic anhydrase 9 (unknown origin) preincubated for 15 mins by stopped flow CO2 hydration assay
PC-3 [1] = assay: Cytotoxicity against human PC3 cells assessed as cell viability at 30 uM after 48 hrs under hypoxic conditions by MTT assay (reference value: 100%); assay type: functional; conditions: PC-3, 48 h, read-out: Activity
Procedure, shortened: (§1)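 Cells cultured in high-glucose DMEM with 20% FBS at 37 °C and 5% CO2, seeded at 1x10^4/well, then dosed 24 h later (0–200 μM) for 48 h. Hypoxia: 1% O2, 5% CO2, balance N2 in a hypoxic workstation; normoxia: 20% O2 in air, 5% CO2. MTT (1 mg/ml) for 30 min at 37 °C, formazan dissolved in DMSO, A550. Untreated control set to 100%; quadruplicates, ≥3 cell batches, mean ± S.E.M.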

PC-3 [2] = assay: Cytotoxicity against human PC3 cells assessed as cell viability at 200 uM after 48 hrs under hypoxic conditions by MTT assay (reference value: 100%); assay type: functional; conditions: PC-3, 48 h, read-out: Activity
Procedure, shortened: as §1

HT-29 [3] = assay: Cytotoxicity against human HT-29 cells assessed as cell viability at 200 uM after 48 hrs under normoxic conditions by MTT assay (reference value: 100%); assay type: functional; conditions: Homo sapiens, HT-29, 48 h; read-out: Activity
Procedure, shortened: as §1

MDA-MB-231 [4] = assay: Cytotoxicity against human MDA-MB-231 cells assessed as reduction in cell viability after 48 hrs under hypoxic conditions by MTT assay; assay type: functional, cell-based
Procedure, shortened: as §1

HT-29 [5] = assay: Cytotoxicity against human HT-29 cells assessed as reduction in cell viability after 48 hrs under normoxic conditions by MTT assay; assay type: functional, cell-based
Procedure, shortened: as §1

MDA-MB-231 [6] = assay: Cytotoxicity against human MDA-MB-231 cells assessed as cell viability at 100 uM after 48 hrs under hypoxic conditions by MTT assay (reference value: 100%); assay type: functional; conditions: MDA-MB-231, 48 h, read-out: Activity
Procedure, shortened: as §1

PC-3 [7] = assay: Cytotoxicity against human PC3 cells assessed as cell viability at 100 uM after 48 hrs under normoxic conditions by MTT assay (reference value: 100%); assay type: functional; conditions: PC-3, 48 h, read-out: Activity
Procedure, shortened: as §1

HT-29 [8] = assay: Cytotoxicity against human HT-29 cells assessed as cell viability at 100 uM after 48 hrs under normoxic conditions by MTT assay (reference value: 100%); assay type: functional; conditions: Homo sapiens, HT-29, 48 h; read-out: Activity
Procedure, shortened: as §1

PC-3 [9] = assay: Cytotoxicity against human PC3 cells assessed as cell viability at 100 uM after 48 hrs under hypoxic conditions by MTT assay (reference value: 100%); assay type: functional; conditions: PC-3, 48 h, read-out: Activity
Procedure, shortened: as §1

HT-29 [10] = assay: Cytotoxicity against human HT-29 cells assessed as cell viability at 100 uM after 48 hrs under hypoxic conditions by MTT assay (reference value: 100%); assay type: functional; conditions: Homo sapiens, HT-29, 48 h; read-out: Activity
Procedure, shortened: as §1

MDA-MB-231 [11] = assay: Cytotoxicity against human MDA-MB-231 cells assessed as cell viability at 30 uM after 48 hrs under normoxic conditions by MTT assay (reference value: 100%); assay type: functional; conditions: MDA-MB-231, 48 h, read-out: Activity
Procedure, shortened: as §1

HT-29 [12] = assay: Cytotoxicity against human HT-29 cells assessed as cell viability at 30 uM after 48 hrs under normoxic conditions by MTT assay (reference value: 100%); assay type: functional; conditions: Homo sapiens, HT-29, 48 h; read-out: Activity
Procedure, shortened: as §1

PC-3 [13] = assay: Cytotoxicity against human PC3 cells assessed as cell viability at 200 uM after 48 hrs under normoxic conditions by MTT assay (reference value: 100%); assay type: functional; conditions: PC-3, 48 h, read-out: Activity
Procedure, shortened: as §1

HT-29 [14] = assay: Cytotoxicity against human HT-29 cells assessed as cell viability at 200 uM after 48 hrs under hypoxic conditions by MTT assay (reference value: 100%); assay type: functional; conditions: Homo sapiens, HT-29, 48 h; read-out: Activity
Procedure, shortened: as §1

MDA-MB-231 [15] = assay: Cytotoxicity against human MDA-MB-231 cells assessed as cell viability at 30 uM after 48 hrs under hypoxic conditions by MTT assay (reference value: 100%); assay type: functional; conditions: MDA-MB-231, 48 h, read-out: Activity
Procedure, shortened: as §1

MDA-MB-231 [16] = assay: Cytotoxicity against human MDA-MB-231 cells assessed as cell viability at 100 uM after 48 hrs under normoxic conditions by MTT assay (reference value: 100%); assay type: functional; conditions: MDA-MB-231, 48 h, read-out: Activity
Procedure, shortened: as §1

PC-3 [17] = assay: Cytotoxicity against human PC3 cells assessed as reduction in cell viability after 48 hrs under hypoxic conditions by MTT assay; assay type: functional, cell-based
Procedure, shortened: as §1

MDA-MB-231 [18] = assay: Cytotoxicity against human MDA-MB-231 cells assessed as cell viability at 200 uM after 48 hrs under hypoxic conditions by MTT assay (reference value: 100%); assay type: functional; conditions: MDA-MB-231, 48 h, read-out: Activity
Procedure, shortened: as §1

PC-3 [19] = assay: Cytotoxicity against human PC3 cells assessed as reduction in cell viability after 48 hrs under normoxic conditions by MTT assay; assay type: functional, cell-based
Procedure, shortened: as §1

MDA-MB-231 [20] = assay: Cytotoxicity against human MDA-MB-231 cells assessed as reduction in cell viability after 48 hrs under normoxic conditions by MTT assay; assay type: functional, cell-based
Procedure, shortened: as §1

PC-3 [21] = assay: Cytotoxicity against human PC3 cells assessed as cell viability at 30 uM after 48 hrs under normoxic conditions by MTT assay (reference value: 100%); assay type: functional; conditions: PC-3, 48 h, read-out: Activity
Procedure, shortened: as §1

MDA-MB-231 [22] = assay: Cytotoxicity against human MDA-MB-231 cells assessed as cell viability at 200 uM after 48 hrs under normoxic conditions by MTT assay (reference value: 100%); assay type: functional; conditions: MDA-MB-231, 48 h, read-out: Activity
Procedure, shortened: as §1

HT-29 [23] = assay: Cytotoxicity against human HT-29 cells assessed as reduction in cell viability after 48 hrs under hypoxic conditions by MTT assay; assay type: functional, cell-based
Procedure, shortened: as §1

HT-29 [24] = assay: Cytotoxicity against human HT-29 cells assessed as cell viability at 30 uM after 48 hrs under hypoxic conditions by MTT assay (reference value: 100%); assay type: functional; conditions: Homo sapiens, HT-29, 48 h; read-out: Activity
Procedure, shortened: as §1

Chain of Carbonic anhydrase 12 (O43570 whole entry): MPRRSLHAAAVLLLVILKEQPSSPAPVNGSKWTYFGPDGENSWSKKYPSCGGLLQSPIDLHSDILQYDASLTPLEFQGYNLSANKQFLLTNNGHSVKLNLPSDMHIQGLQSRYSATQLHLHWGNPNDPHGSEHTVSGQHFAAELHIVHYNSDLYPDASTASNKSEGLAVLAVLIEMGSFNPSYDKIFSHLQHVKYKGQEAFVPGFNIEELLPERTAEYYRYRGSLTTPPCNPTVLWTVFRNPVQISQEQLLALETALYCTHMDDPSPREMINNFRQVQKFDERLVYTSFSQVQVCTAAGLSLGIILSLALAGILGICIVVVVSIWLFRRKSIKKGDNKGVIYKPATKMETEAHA

## Cc1cc(C)cc(NC(=O)Nc2cc(S(N)(=O)=O)cc([N+](=O)[O-])c2O)c1
Carbonic anhydrase 12
  Ki: 620 nM
Carbonic anhydrase 9
  Ki: 530 nM

## NS(=O)(=O)c1ccc(O)c([N+](=O)[O-])c1
Carbonic anhydrase 12
  Ki: 160 nM
Carbonic anhydrase 9
  Ki: 120 nM

## NS(=O)(=O)c1cc(NC(=O)N[C@@H]2C(O)O[C@@H](CO)[C@H](O)[C@H]2O)c(O)c([N+](=O)[O-])c1 (some centres not stated)
Carbonic anhydrase 12
  Ki: 160 nM
Carbonic anhydrase 9
  Ki: 170 nM

## NS(=O)(=O)c1cc(NC(=O)c2ccccc2)c(OC(=O)c2ccccc2)c([N+](=O)[O-])c1
Carbonic anhydrase 12
  Ki: 300 nM
Carbonic anhydrase 9
  Ki: 130 nM

## Cc1cc(NC(=O)Nc2cc(S(N)(=O)=O)cc([N+](=O)[O-])c2O)ccc1F
Carbonic anhydrase 12
  Ki: 880 nM
Carbonic anhydrase 9
  Ki: 370 nM

## NS(=O)(=O)c1cc(NC(=O)Nc2ccc(F)cc2)c(O)c([N+](=O)[O-])c1
Carbonic anhydrase 12
  Ki: 500 nM
PC-3 [1]
  viability at 30 µM: 83%
PC-3 [2]
  viability at 200 µM: 23.5%
HT-29 [3]
  viability at 200 µM: 107%
MDA-MB-231 [4]
  Activity: Dose-dependent effect
MDA-MB-231 [4]; MDA-MB-231, 48 h
  IC50: > 200000 nM
HT-29 [5]
  Activity: Dose-dependent effect
HT-29 [5]; HT-29, 48 h
  IC50: > 200000 nM
MDA-MB-231 [6]
  viability at 100 µM: 68.4%
PC-3 [7]
  viability at 100 µM: 71.7%
HT-29 [8]
  viability at 100 µM: 112%
PC-3 [9]
  viability at 100 µM: 61.3%
HT-29 [10]
  viability at 100 µM: 88.2%
MDA-MB-231 [11]
  viability at 30 µM: 100%
HT-29 [12]
  viability at 30 µM: 110%
PC-3 [13]
  viability at 200 µM: 56.2%
HT-29 [14]
  viability at 200 µM: 79.3%
MDA-MB-231 [15]
  viability at 30 µM: 84.8%
MDA-MB-231 [16]
  viability at 100 µM: 92.8%
Carbonic anhydrase 9
  Ki: 340 nM
PC-3 [17]
  Activity: Dose-dependent effect
PC-3 [17]; PC-3, 48 h
  IC50: 134000 nM
MDA-MB-231 [18]
  viability at 200 µM: 61.7%
PC-3 [19]
  Activity: Dose-dependent effect
PC-3 [19]; PC-3, 48 h
  IC50: > 200000 nM
MDA-MB-231 [20]
  Activity: Dose-dependent effect
MDA-MB-231 [20]; MDA-MB-231, 48 h
  IC50: > 200000 nM
PC-3 [21]
  viability at 30 µM: 86.9%
MDA-MB-231 [22]
  viability at 200 µM: 90.3%
HT-29 [23]
  Activity: Dose-dependent effect
HT-29 [23]; HT-29, 48 h
  IC50: > 200000 nM
HT-29 [24]
  viability at 30 µM: 90.8%

## NS(=O)(=O)c1ccc(NC(=O)Nc2ccc(F)cc2)cc1 [SLC-0111]
PC-3 [1]
  viability at 30 µM: 90.8%
PC-3 [2]
  viability at 200 µM: 95.8%
HT-29 [3]
  viability at 200 µM: 35.6%
MDA-MB-231 [6]
  viability at 100 µM: 107%
PC-3 [7]
  viability at 100 µM: 109%
HT-29 [8]
  viability at 100 µM: 50.3%
PC-3 [9]
  viability at 100 µM: 106%
HT-29 [10]
  viability at 100 µM: 71.5%
MDA-MB-231 [11]
  viability at 30 µM: 83.4%
HT-29 [12]
  viability at 30 µM: 62.4%
PC-3 [13]
  viability at 200 µM: 83.1%
HT-29 [14]
  viability at 200 µM: 56.4%
MDA-MB-231 [15]
  viability at 30 µM: 103%
MDA-MB-231 [16]
  viability at 100 µM: 86.6%
MDA-MB-231 [18]
  viability at 200 µM: 103%
PC-3 [21]
  viability at 30 µM: 109%
MDA-MB-231 [22]
  viability at 200 µM: 56.9%
HT-29 [24]
  viability at 30 µM: 85.3%

## NS(=O)(=O)c1cc(O)c(O)c([N+](=O)[O-])c1
Carbonic anhydrase 12
  Ki: 90 nM
Carbonic anhydrase 9
  Ki: 240 nM

Source: ChEMBL document CHEMBL4261658, “4-Hydroxy-3-nitro-5-ureido-benzenesulfonamides Selectively Target the Tumor-Associated Carbonic Anhydrase Isoforms IX and XII Showing Hypoxia-Enhanced Antiproliferative Profiles” (J Med Chem, 2018)
